Assay results of several laboratories.
Protocols differ between the studies behind these lines.

Structure (SMILES)	host	medium	route	dose	notes	Tmax [min]
CCOC(=O)c1c(NC(=O)CNC(C)C)sc2c1CCCCC2	male mouse	plasma	intraperitoneal	5 mg/kg	single dose	11.6
COCC(=O)N1CCc2[nH]c3c(Cl)c(Cl)ccc3c2[C@@H]1C	C57BL/6 mouse	blood	oral	20 mg/kg		25
COC1=CC(c2ccc[nH]2)=N/C1=C\c1[nH]c(Cc2ccc(OC(F)(F)F)cc2)cc1Cc1ccc(OC(F)(F)F)cc1	male CD-1 mouse	plasma	oral	40 mg/kg	single dose	240
CCn1c(=O)c(-c2cc(NC(=O)Nc3ccccc3)c(F)cc2Br)cc2cnc(NC)cc21	male mouse	plasma	oral	15 mg/kg	single dose	60
Cc1[nH]c(C)c(S(=O)(=O)Nc2ccc(C(F)(F)F)c(Cl)c2)c1C(=O)N1CCC(F)(F)C1	male CD-1 mouse	brain	intraperitoneal	40 mg/kg		60
Cc1nc2ccc(OCc3ccc(C(F)(F)F)cc3)cc2[nH]1	male BALB/c mouse	plasma	oral	10 mg/kg		15
Cc1ccc(OCC(=O)N[C@@H](Cc2c[nH]c3ccccc23)C(=O)OC(C)C)cc1	male Sprague-Dawley mouse	plasma	intravenous	10 mg/kg		48
NCc1ccc(-c2nn(Cc3ccccc3)c3ccccc23)o1	male CD-1 mouse	plasma	intraperitoneal	30 mg/kg		30
COC1=CC(c2ccc[nH]2)=N/C1=C\c1cc(Cc2ccc(OC(F)(F)F)cc2)c(C)[nH]1.Cl	male CD-1 mouse	liver	oral	40 mg/kg	single dose	1440
OCc1ccc(-c2nn(Cc3ccccc3)c3ccccc23)o1	male CD-1 mouse	plasma	oral	10 mg/kg		15
CC[C@H](C)[C@H](NC(=O)[C@H](CCC(=O)O)NC(=O)[C@H](CO)NC(=O)[C@@H](NC(=O)[C@@H](N)CO)C(C)C)C(=O)N[C@@H](CCC(N)=O)C(=O)N[C@@H](CC(C)C)C(=O)N[C@@H](CCSC)C(=O)N[C@@H](Cc1cnc[nH]1)C(=O)N[C@@H](CC(N)=O)C(=O)N[C@@H](CC(C)C)C(=O)NCC(=O)N[C@@H](CCCCN)C(=O)N[C@@H](Cc1cnc[nH]1)C(=O)N[C@@H](CC(C)C)C(=O)N[C@@H](CC(N)=O)C(=O)N[C@@H](CO)C(=O)N[C@@H](CCSC)C(=O)N[C@@H](CCC(=O)O)C(=O)N[C@@H](CCCNC(=N)N)C(=O)N[C@H](C(=O)N[C@@H](CCC(=O)O)C(=O)N[C@@H](Cc1c[nH]c2ccccc12)C(=O)N[C@@H](CC(C)C)C(=O)N[C@@H](CCCNC(=N)N)C(=O)N[C@@H](CCCCN)C(=O)N[C@@H](CCCCN)C(=O)N[C@@H](CC(C)C)C(=O)N[C@@H](CCC(N)=O)C(=O)N[C@@H](CC(=O)O)C(=O)N[C@H](C(=O)N[C@@H](Cc1cnc[nH]1)C(=O)N[C@@H](CC(N)=O)C(=O)N[C@@H](Cc1ccccc1)C(N)=O)C(C)C)C(C)C	female CD-1 mouse	serum	intravenous	10 nmol/kg		1.8
FC(F)(F)CN1CC(n2cc(Oc3ccn4nc(Cl)cc4n3)cn2)C1	FVB mouse	blood	oral		single dose	30
Cc1ccc(N(c2ccc(NC(=O)CN(C)c3ccccc3N3CCCC3=O)cc2)C(C)C)cc1	male CD-1 mouse	plasma	oral	20 mg/kg		40.2
NCc1ccc(-c2nn(Cc3ccncc3)c3ccccc23)o1	male CD-1 mouse	plasma	oral	10 mg/kg		30
CN(C)C(=O)c1cc2cnc(Nc3ccc(-c4ccc5c(=O)cc(N6CCOCC6)oc5c4)cc3)nc2n1C1CCCC1.Cl	BALB/c mouse	plasma	intravenous	2 mg/kg		6
